Results from ChEMBL document CHEMBL1144474, “Synthesis and anti-HIV-1 activity evaluation of 5-alkyl-2-alkylthio-6-(arylcarbonyl or alpha-cyanoarylmethyl)-3,4-dihydropyrimidin-4(3H)-ones as novel non-nucleoside HIV-1 reverse transcriptase inhibitors” (J Med Chem, 2007).

System: not listed separately
Assay: Cytotoxicity against MT4 cells after 4 days by MTT method
Assay type: cell-based
Settings: human
Outline: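 Uninfected MT-4 cells were run in parallel with the infected cultures across a range of compound concentrations (DMSO stocks, 50 mM or higher). After 4 days at 37 °C, viability was read by MTT. CC₅₀ is the concentration that cuts normal cell viability by 50%.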

| Compound | CC50 at 96 h |
| --- | --- |
| CCc1c(C(C#N)c2cccc3ccccc23)nc(SCc2ccc([N+](=O)[O-])cc2)[nH]c1=O (stereo not given) | 24.5 µM |
| CCc1c(C(=O)c2cccc3ccccc23)nc(SCc2ccccc2)[nH]c1=O | > 312 µM |
| CCc1c(C(C#N)c2cccc3ccccc23)nc(SCC(=O)c2ccc(Cl)cc2)[nH]c1=O (stereo not given) | 117 µM |
| COc1ccc(CSc2nc(C(C#N)c3c(Cl)cccc3Cl)c(C(C)C)c(=O)[nH]2)cc1 (stereo not given) | 23.5 µM |
| Cc1c(C(C#N)c2ccccc2)nc(SCC(=O)c2ccccc2)[nH]c1=O (stereo not given) | 53.8 µM |
| Cc1ccnc2c1NC(=O)c1cccnc1N2C1CC1 [NEVIRAPINE] | > 200 µM |
| O=C(CSc1nc(C(=O)c2cccc3ccccc23)cc(=O)[nH]1)c1ccccc1 | > 304 µM |
| CCc1c(C(C#N)c2cccc3ccccc23)nc(SC2CCCC2)[nH]c1=O (stereo not given) | 51.9 µM |
| Cc1c(C(C#N)c2cccc3ccccc23)nc(SCC(=O)c2ccc(Cl)cc2)[nH]c1=O (stereo not given) | 148 µM |
| CC(C)c1c(C(=O)c2cccc3ccccc23)nc(SC2CCCC2)[nH]c1=O | 24.7 µM |
| O=C(c1cc(=O)[nH]c(SC2CCCC2)n1)c1cccc2ccccc12 | 21 µM |
| COc1ccc(CSc2nc(C(C#N)c3cccc4ccccc34)c(C(C)C)c(=O)[nH]2)cc1 (stereo not given) | 2.09 µM |
| CCc1c(C(=O)c2ccc3ccccc3c2)nc(SCc2ccccc2)[nH]c1=O | 157 µM |
| CCSc1nc(C(C#N)c2cccc3ccccc23)c(CC)c(=O)[nH]1 (stereo not given) | 122 µM |
| CCSc1nc(C(=O)c2cccc3ccccc23)c(CC)c(=O)[nH]1 | 197 µM |
| CCc1c(C(C#N)c2c(Cl)cccc2Cl)nc(SCc2ccc([N+](=O)[O-])cc2)[nH]c1=O (stereo not given) | 23.5 µM |
| C=CCSc1nc(C(C#N)c2cccc3ccccc23)c(CC)c(=O)[nH]1 (stereo not given) | > 346 µM |
| COc1ccc(CSc2nc(C(C#N)c3ccccc3)c(C(C)C)c(=O)[nH]2)cc1 (stereo not given) | 26.8 µM |
| Cc1c(C(C#N)c2ccccc2)nc(SC2CCCC2)[nH]c1=O (stereo not given) | 59 µM |

System: Human immunodeficiency virus 1
Assay: Antiviral activity against wild type HIV1 3B in MT4 cells after 4 days by MTT method
Assay type: functional, organism-based
Settings: Human immunodeficiency virus 1, 3B, MT4, 96 h
Outline: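 MT-4 cells at 1 × 10⁵ cells/mL infected with HIV-1 IIIB (titrated as CCID₅₀) at MOI 0.02, then plated right away into serial compound dilutions (DMSO stocks, 50 mM or higher). After 4 days at 37 °C, viable cells were counted by MTT. IC₅₀ is the concentration giving 50% protection from viral cytopathogenicity.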

| Compound | IC50 |
| --- | --- |
| CCc1c(C(C#N)c2cccc3ccccc23)nc(SCc2ccc([N+](=O)[O-])cc2)[nH]c1=O (stereo not given) | 1.25 µM |
| CCc1c(C(=O)c2cccc3ccccc23)nc(SCc2ccccc2)[nH]c1=O | > 312 µM |
| CCc1c(C(C#N)c2cccc3ccccc23)nc(SCC(=O)c2ccc(Cl)cc2)[nH]c1=O (stereo not given) | ≥ 35.7 µM |
| COc1ccc(CSc2nc(C(C#N)c3c(Cl)cccc3Cl)c(C(C)C)c(=O)[nH]2)cc1 (stereo not given) | > 23.5 µM |
| Cc1c(C(C#N)c2ccccc2)nc(SCC(=O)c2ccccc2)[nH]c1=O (stereo not given) | 7.28 µM |
| Cc1ccnc2c1NC(=O)c1cccnc1N2C1CC1 [NEVIRAPINE] | 0.25 µM |
| O=C(CSc1nc(C(=O)c2cccc3ccccc23)cc(=O)[nH]1)c1ccccc1 | > 304 µM |
| CCc1c(C(C#N)c2cccc3ccccc23)nc(SC2CCCC2)[nH]c1=O (stereo not given) | 0.18 µM |
| Cc1c(C(C#N)c2cccc3ccccc23)nc(SCC(=O)c2ccc(Cl)cc2)[nH]c1=O (stereo not given) | 4.71 µM |
| CC(C)c1c(C(=O)c2cccc3ccccc23)nc(SC2CCCC2)[nH]c1=O | 10.9 µM |
| O=C(c1cc(=O)[nH]c(SC2CCCC2)n1)c1cccc2ccccc12 | > 21 µM |
| COc1ccc(CSc2nc(C(C#N)c3cccc4ccccc34)c(C(C)C)c(=O)[nH]2)cc1 (stereo not given) | > 2.09 µM |
| CCc1c(C(=O)c2ccc3ccccc3c2)nc(SCc2ccccc2)[nH]c1=O | ≥ 60.8 µM |
| CCSc1nc(C(C#N)c2cccc3ccccc23)c(CC)c(=O)[nH]1 (stereo not given) | 1.17 µM |
| CCSc1nc(C(=O)c2cccc3ccccc23)c(CC)c(=O)[nH]1 | 27.8 µM |
| CCc1c(C(C#N)c2c(Cl)cccc2Cl)nc(SCc2ccc([N+](=O)[O-])cc2)[nH]c1=O (stereo not given) | 2.22 µM |
| C=CCSc1nc(C(C#N)c2cccc3ccccc23)c(CC)c(=O)[nH]1 (stereo not given) | 0.58 µM |
| COc1ccc(CSc2nc(C(C#N)c3ccccc3)c(C(C)C)c(=O)[nH]2)cc1 (stereo not given) | 3.53 µM |
| Cc1c(C(C#N)c2ccccc2)nc(SC2CCCC2)[nH]c1=O (stereo not given) | 6.34 µM |

System: not listed separately
Assay: Selectivity index, CC50 for MT4 cells/IC50 for HIV1 3B
Assay type: functional
Settings: not given
Outline: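 Ratio of CC₅₀ in uninfected MT-4 cells to IC₅₀ against HIV-1 IIIB cytopathogenicity in MT-4 cells. Both values come from the 4-day, 37 °C MTT read-out, run in parallel.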

| Compound | Ratio CC50/IC50 |
| --- | --- |
| CCc1c(C(C#N)c2cccc3ccccc23)nc(SCc2ccc([N+](=O)[O-])cc2)[nH]c1=O (stereo not given) | 20 |
| CCc1c(C(C#N)c2cccc3ccccc23)nc(SCC(=O)c2ccc(Cl)cc2)[nH]c1=O (stereo not given) | <=3 |
| COc1ccc(CSc2nc(C(C#N)c3c(Cl)cccc3Cl)c(C(C)C)c(=O)[nH]2)cc1 (stereo not given) | <1 |
| Cc1c(C(C#N)c2ccccc2)nc(SCC(=O)c2ccccc2)[nH]c1=O (stereo not given) | 7 |
| Cc1ccnc2c1NC(=O)c1cccnc1N2C1CC1 [NEVIRAPINE] | >800 |
| CCc1c(C(C#N)c2cccc3ccccc23)nc(SC2CCCC2)[nH]c1=O (stereo not given) | 293 |
| Cc1c(C(C#N)c2cccc3ccccc23)nc(SCC(=O)c2ccc(Cl)cc2)[nH]c1=O (stereo not given) | 32 |
| CC(C)c1c(C(=O)c2cccc3ccccc23)nc(SC2CCCC2)[nH]c1=O | 2 |
| O=C(c1cc(=O)[nH]c(SC2CCCC2)n1)c1cccc2ccccc12 | <1 |
| COc1ccc(CSc2nc(C(C#N)c3cccc4ccccc34)c(C(C)C)c(=O)[nH]2)cc1 (stereo not given) | <1 |
| CCc1c(C(=O)c2ccc3ccccc3c2)nc(SCc2ccccc2)[nH]c1=O | <=3 |
| CCSc1nc(C(C#N)c2cccc3ccccc23)c(CC)c(=O)[nH]1 (stereo not given) | 103 |
| CCSc1nc(C(=O)c2cccc3ccccc23)c(CC)c(=O)[nH]1 | 7 |
| CCc1c(C(C#N)c2c(Cl)cccc2Cl)nc(SCc2ccc([N+](=O)[O-])cc2)[nH]c1=O (stereo not given) | 11 |
| C=CCSc1nc(C(C#N)c2cccc3ccccc23)c(CC)c(=O)[nH]1 (stereo not given) | >585 |
| COc1ccc(CSc2nc(C(C#N)c3ccccc3)c(C(C)C)c(=O)[nH]2)cc1 (stereo not given) | 8 |
| Cc1c(C(C#N)c2ccccc2)nc(SC2CCCC2)[nH]c1=O (stereo not given) | 9 |
